The values below come from ChEMBL document CHEMBL1130127, “Synthesis, photophysical properties, in vivo photosensitizing efficacy, and human serum albumin binding properties of some novel bacteriochlorins” (J Med Chem, 1997).

Activity calls are given as the source filed them. The rule behind the calls is not given here.

Data set [1] deals with Mus musculus. Kind of data set: The compound was tested in vivo for photosensitizing efficacy in DBA/2 Mice transplanted with SMT/F tumors and the activity is expressed as % response at (1-5 days) 24 hours post injection at 5 mg/kg concentration; No response. On the set-up: dose 5 mg/kg. In kind it is functional, organism-based. In short, it runs like this: (§1)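 Female DBA/2 HA-DD mice, 5-7 weeks old. A 1 mm SMT-F tumor piece from a donor was trocar-implanted subcutaneously in the axilla. At about 5 mm tumor diameter, sensitizer in 1% Tween 80/water was given iv; dose was based on extinction coefficient. At 3 or 24 h after injection, restrained mice had the tumor lit with 135 J/cm2 laser light at the in vivo long-wavelength maximum. Tumor response was followed to day 30; six mice/group.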

The test system of data set [2] is Mus musculus. Description: The compound was tested in vivo for photosensitizing efficacy in DBA/2 Mice transplanted with SMT/F tumors and the activity is expressed as % response at (21-25 days) 3 hours post injection at 2.5 mg/kg concentration; No response. In kind it is functional, organism-based. On the set-up: dose 2.5 mg/kg. In short, it runs like this:
as §1

Data set [3] relates to Mus musculus. Description: The compound was tested in vivo for photosensitizing efficacy in DBA/2 Mice transplanted with SMT/F tumors and the activity is expressed as % response at (1-5 days) 3 hours post injection at 2.5 mg/kg concentration; No response. In kind it is functional, organism-based. Further details: dose 2.5 mg/kg. In short, it runs like this:
as §1

For data set [4], the system named is Mus musculus. Kind of data set: The compound was tested in vivo for photosensitizing efficacy in DBA/2 Mice transplanted with SMT/F tumors and the activity is expressed as % response at (1-5 days) 3 hours post injection at 5.0 mg/kg concentration. The format is functional. In short, it runs like this:
as §1

Data set [5] concerns Mus musculus. Description: The compound was tested in vivo for photosensitizing efficacy in DBA/2 Mice transplanted with SMT/F tumors and the activity is expressed as % response at (11-15 days) 24 hours post injection at 5 mg/kg concentration; No response. In kind it is functional, organism-based. On the set-up: dose 5 mg/kg. In short, it runs like this: as §1
The test system of data set [6] is Mus musculus. Description: The compound was tested in vivo for photosensitizing efficacy in DBA/2 Mice transplanted with SMT/F tumors and the activity is expressed as % response at (11-15 days) 3 hours post injection at 2.5 mg/kg concentration; No response. The format is functional, organism-based. On the set-up: dose 2.5 mg/kg. In short, it runs like this: as §1

Data set [7] deals with Mus musculus. Kind of data set: The compound was tested in vivo for photosensitizing efficacy in DBA/2 Mice transplanted with SMT/F tumors and the activity is expressed as % response at (11-15 days) 3 hours post injection at 5 mg/kg concentration. The format is functional. In short, it runs like this: as §1
The test system of data set [8] is Mus musculus. Kind of data set: The compound was tested in vivo for photosensitizing efficacy in DBA/2 Mice transplanted with SMT/F tumors and the activity is expressed as % response at (16-20 days) 24 hours post injection at 5 mg/kg concentration; No response. In kind it is functional, organism-based. Further details: dose 5 mg/kg. In short, it runs like this: as §1

The test system of data set [9] is Mus musculus. Description: The compound was tested in vivo for photosensitizing efficacy in DBA/2 Mice transplanted with SMT/F tumors and the activity is expressed as % response at (16-20 days) 3 hours post injection at 2.5 mg/kg concentration; No response. In kind it is functional, organism-based. Further details: dose 2.5 mg/kg. In short, it runs like this: as §1

In data set [10] the test system is Mus musculus. Description: The compound was tested in vivo for photosensitizing efficacy in DBA/2 Mice transplanted with SMT/F tumors and the activity is expressed as % response at (21-25 days) 3 hours post injection at 5 mg/kg concentration. In kind it is functional.
Data set [11] has as its system Mus musculus. Kind of data set: The compound was tested in vivo for photosensitizing efficacy in DBA/2 Mice transplanted with SMT/F tumors and the activity is expressed as % response at (26-30 days) 24 hours post injection at 5 mg/kg concentration; No response. The format is functional, organism-based. On the set-up: dose 5 mg/kg.
Data set [12] deals with Mus musculus. Kind of data set: The compound was tested in vivo for photosensitizing efficacy in DBA/2 Mice transplanted with SMT/F tumors and the activity is expressed as % response at (26-30 days) 3 hours post injection at 2.5 mg/kg concentration; No response. The format is functional, organism-based. Further details: dose 2.5 mg/kg.
The test system of data set [13] is Mus musculus. Description: The compound was tested in vivo for photosensitizing efficacy in DBA/2 Mice transplanted with SMT/F tumors and the activity is expressed as % response at (26-30 days) 3 hours post injection at 5 mg/kg concentration. The format is functional.
Data set [14] has as its system Mus musculus. Description: The compound was tested in vivo for photosensitizing efficacy in DBA/2 Mice transplanted with SMT/F tumors and the activity is expressed as % response at (6-10 days) 24 hours post injection at 5 mg/kg concentration; No response. On the set-up: dose 5 mg/kg. The format is functional, organism-based.
Data set [15] has as its system Mus musculus. Kind of data set: The compound was tested in vivo for photosensitizing efficacy in DBA/2 Mice transplanted with SMT/F tumors and the activity is expressed as % response at (6-10 days) 3 hours post injection at 2.5 mg/kg concentration; No response. The format is functional, organism-based. On the set-up: dose 2.5 mg/kg.
Data set [16] concerns Mus musculus. Kind of data set: The compound was tested in vivo for photosensitizing efficacy in DBA/2 Mice transplanted with SMT/F tumors and the activity is expressed as % response at (6-10 days) 3 hours post injection at 5 mg/kg concentration. In kind it is functional.
Data set [17] relates to Mus musculus. Kind of data set: The compound was tested in vivo for photosensitizing efficacy in DBA/2 Mice transplanted with SMT/F tumors and the activity is expressed as % response at (16-20 days) 3 hours post injection at 5 mg/kg concentration. The format is functional. A digest of the protocol:
as §1

Data set [18] concerns Mus musculus. Kind of data set: The compound was tested in vivo for photosensitizing efficacy in DBA/2 Mice transplanted with SMT/F tumors and the activity is expressed as % response at (21-25 days) 24 hours post injection at 5 mg/kg concentration; No response. In kind it is functional, organism-based. On the set-up: dose 5 mg/kg. In short, it runs like this:
as §1

For data set [19], the target named is T1, Albumin (Homo sapiens, UniProt P02768). Description: Binding affinity against Human serum albumin(Site I). In short, it runs like this:
(§2)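 Fluorometric titration: HSA and sensitizer fixed at 1 × 10^-6 mol/L. Site probe varied 4 × 10^-7 to 2 × 10^-6 mol/L: DNSA for site I, read at 472 nm; DP for site II, read at 476 nm; excitation 340 nm. Incubated 4 °C, pH 7.0, 4 h, dark. Bound probe taken from standard curves of free probe (water) and HSA-bound probe (2.5 × 10^-5 mol/L HSA).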

Data set [20] has as its system Mus musculus. Description: The compound was tested in vivo for photosensitizing efficacy in DBA/2 Mice transplanted with SMT/F tumors and the activity is expressed as % response at (21-25 days) 3 hours post injection at 2.5 mg/kg concentration. In kind it is functional. A digest of the protocol:
as §1

In data set [21] the test system is Mus musculus. Description: The compound was tested in vivo for photosensitizing efficacy in DBA/2 Mice transplanted with SMT/F tumors and the activity is expressed as % response at (1-5 days) 24 hours post injection at 5.0 mg/kg concentration; No response. On the set-up: dose 5 mg/kg. In kind it is functional, organism-based. A digest of the protocol:
as §1

Data set [22] has as its system Mus musculus. Description: The compound was tested in vivo for photosensitizing efficacy in DBA/2 Mice transplanted with SMT/F tumors and the activity is expressed as % response at (1-5 days) 3 hours post injection at 1 mg/kg concentration. The format is functional. A digest of the protocol:
as §1

Data set [23] relates to Mus musculus. Description: The compound was tested in vivo for photosensitizing efficacy in DBA/2 Mice transplanted with SMT/F tumors and the activity is expressed as % response at (1-5 days) 3 hours post injection at 2.5 mg/kg concentration. In kind it is functional. In short, it runs like this:
as §1

Data set [24] relates to Mus musculus. Kind of data set: The compound was tested in vivo for photosensitizing efficacy in DBA/2 Mice transplanted with SMT/F tumors and the activity is expressed as % response at (11-15 days) 3 hours post injection at 1 mg/kg concentration. The format is functional. A digest of the protocol: as §1
Data set [25] has as its system Mus musculus. Kind of data set: The compound was tested in vivo for photosensitizing efficacy in DBA/2 Mice transplanted with SMT/F tumors and the activity is expressed as % response at (11-15 days) 3 hours post injection at 2.5 mg/kg concentration. The format is functional. In short, it runs like this:
as §1

In data set [26] the test system is Mus musculus. Kind of data set: The compound was tested in vivo for photosensitizing efficacy in DBA/2 Mice transplanted with SMT/F tumors and the activity is expressed as % response at (16-20 days) 3 hours post injection at 1 mg/kg concentration. In kind it is functional. In short, it runs like this: as §1
For data set [27], the system named is Mus musculus. Description: The compound was tested in vivo for photosensitizing efficacy in DBA/2 Mice transplanted with SMT/F tumors and the activity is expressed as % response at (16-20 days) 3 hours post injection at 2.5 mg/kg concentration. The format is functional. A digest of the protocol: as §1
In data set [28] the test system is Mus musculus. Kind of data set: The compound was tested in vivo for photosensitizing efficacy in DBA/2 Mice transplanted with SMT/F tumors and the activity is expressed as % response at (26-30 days) 3 hours post injection at 1 mg/kg concentration. The format is functional.
Data set [29] has as its system Mus musculus. Description: The compound was tested in vivo for photosensitizing efficacy in DBA/2 Mice transplanted with SMT/F tumors and the activity is expressed as % response at (26-30 days) 3 hours post injection at 2.5 mg/kg concentration. The format is functional.
Data set [30] relates to Mus musculus. Description: The compound was tested in vivo for photosensitizing efficacy in DBA/2 Mice transplanted with SMT/F tumors and the activity is expressed as % response at (6-10 days) 3 hours post injection at 1 mg/kg concentration. The format is functional.
For data set [31], the system named is Mus musculus. Kind of data set: The compound was tested in vivo for photosensitizing efficacy in DBA/2 Mice transplanted with SMT/F tumors and the activity is expressed as % response at (6-10 days) 3 hours post injection at 2.5 mg/kg concentration. The format is functional. In short, it runs like this:
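SMT-F tumor piece (1 mm) from donor implanted subcutaneously by trocar into axilla of 5–7-week-old female DBA/2 HA-DD mice; treated at ~5 mm diameter. Sensitizer dissolved in 1% Tween 80/water, given iv; 3 h later restrained mouse's tumor illuminated with 135 J/cm2 laser light at in vivo long-wavelength absorption maximum. Tumor response scored over 30 days; six mice/group.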

Data set [32] deals with Mus musculus. Kind of data set: The compound was tested in vivo for photosensitizing efficacy in DBA/2 Mice transplanted with SMT/F tumors and the activity is expressed as % response at (21-25 days) 3 hours post injection at 1 mg/kg concentration. In kind it is functional. In short, it runs like this:
as §1

In data set [33] the target is T1, Albumin. Description: Binding affinity against Human serum albumin(Site II). In short, it runs like this: as §2

T1 sequence (P02768 whole entry): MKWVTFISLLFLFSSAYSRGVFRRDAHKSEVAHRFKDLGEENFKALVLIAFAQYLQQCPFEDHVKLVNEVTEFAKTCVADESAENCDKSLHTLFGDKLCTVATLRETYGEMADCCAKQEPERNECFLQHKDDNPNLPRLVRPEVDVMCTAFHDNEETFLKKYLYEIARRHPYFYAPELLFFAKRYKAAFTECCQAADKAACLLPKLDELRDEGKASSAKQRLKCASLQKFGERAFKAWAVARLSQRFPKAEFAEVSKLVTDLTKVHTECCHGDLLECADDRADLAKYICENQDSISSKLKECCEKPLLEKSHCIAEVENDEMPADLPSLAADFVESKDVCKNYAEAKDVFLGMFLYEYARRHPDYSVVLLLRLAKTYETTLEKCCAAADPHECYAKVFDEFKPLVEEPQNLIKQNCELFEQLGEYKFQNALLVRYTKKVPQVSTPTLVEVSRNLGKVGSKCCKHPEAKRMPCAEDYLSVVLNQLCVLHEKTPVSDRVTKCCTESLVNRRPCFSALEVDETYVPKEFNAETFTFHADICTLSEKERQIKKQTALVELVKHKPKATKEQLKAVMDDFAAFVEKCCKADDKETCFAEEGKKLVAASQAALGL

On to `CCc1c(C)c2[nH]c1cc1[nH]c(cc3nc4c(c5nc(c2C=O)[C@@H](C)[C@@H]5CCC(=O)NC(CC(=O)OC(C)(C)C)C(=O)OC(C)(C)C)CCC4=C3C)C(O)(CC)C1(C)O` (some centres undefined), for which the Response entry in the data set with Mus musculus [1], in the data set with Mus musculus [2], in the data set with Mus musculus [3], in the data set with Mus musculus [5], in the data set on Mus musculus [6] and in the data set on Mus musculus [8] was “inactive” in each case. For the same compound, the Response result in the data set with Mus musculus [9], with Mus musculus [11], in the data set on Mus musculus [12], with Mus musculus [14], in the data set on Mus musculus [15] and in the data set with Mus musculus [18] was “inactive” throughout. Moreover, the Response came to 100% with Mus musculus [4]; 100% in the data set with Mus musculus [7]; 50% with Mus musculus [10]; 50% in the data set on Mus musculus [13]; 100% with Mus musculus [16]; 80% with Mus musculus [17]. Further, at Albumin [19], the Binding constant was 500000 l M-1.
Consider `CCc1c(C)c2[nH]c1cc1[nH]c(cc3nc4c(c5nc(c2C=O)[C@@H](C)[C@@H]5CCC(=O)NC(CC(=O)OC(C)(C)C)C(=O)OC(C)(C)C)CCC4=C3C)C(=O)C1(C)CC` (some centres undefined), for which the Response worked out at 60% in the data set with Mus musculus [20]; 100% in the data set with Mus musculus [22]; 100% in the data set on Mus musculus [23]; 60% in the data set on Mus musculus [24]; 60% with Mus musculus [25]; 60% in the data set on Mus musculus [26]. Besides, the Response with Mus musculus [27] worked out at 60%; with Mus musculus [28], 50%; in the data set on Mus musculus [29], 60%; with Mus musculus [30], 80%; in the data set on Mus musculus [31], 100%; in the data set on Mus musculus [32], 50%. The Response result in the data set on Mus musculus [21], with Mus musculus [5], with Mus musculus [8], with Mus musculus [11], in the data set with Mus musculus [14] and in the data set on Mus musculus [18] was “inactive” in each case. Further, the Binding constant on Albumin [19] and at Albumin [33] was 500000 l M-1 in each case.
